Measurements: ChEMBL document CHEMBL1671867, “Novel polymyxin derivatives carrying only three positive charges are effective antibacterial agents” (Antimicrob Agents Chemother, 2008)
Bridge positions count the residues as written; N and C are the ends. Square brackets hold non-standard residues; d marks the D form. Peptide text beside a SMILES is read from it. * marks the point of attachment. Octanoyl = CCCCCCCC(=O)*; Dab = NCC[C@H](N)C(=O)O; Abu = CC[C@H](N)C(=O)O

How the values were obtained:
Escherichia coli [1] = test: Antibacterial activity against Escherichia coli IH3080 assessed as growth inhibition at 10 ug after 18 hrs by […]; type: functional
Escherichia coli [2] = test: Antibacterial activity against Escherichia coli IH3080 assessed as growth inhibition at 10 ug after 18 hrs by […] in presence of 1 ug/ml rifampin; type: functional
[3] = Inhibition of [3H]gentamicin binding to brush border membrane of renal cortex
Procedure, shortened: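 Brush border membrane vesicles prepared from male albino rat renal cortex by Mg2+-EGTA precipitation. Incubated with 20 μM [3H]gentamicin in 10 mM HEPES pH 7.5 with 300 mM mannitol, with or without compound, 60 min at 4°C. Then filtered, washed, and bound radioactivity counted by scintillation. IC50 fitted with the Hill equation.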

Molecule	inhibition zone (IZ) (Escherichia coli [1]) [mm2]	inhibition zone (IZ) (Escherichia coli [2]) [mm2]	IC50 [3] [µM]
CCCCCCCC(=O)N[C@H](C(=O)N[C@@H](CC(N)=O)C(=O)N[C@H]1CCNC(=O)[C@H]([C@@H](C)O)NC(=O)[C@H](CCN)NC(=O)[C@H](CCN)NC(=O)[C@H](CC(C)C)NC(=O)[C@H](Cc2ccccc2)NC(=O)[C@H](CCN)NC1=O)[C@@H](C)O (Octanoyl-TN[Dab][Dab]FL[Dab][Dab]T; lactam 3-C)	10	180	
CCCCCCCC(=O)N[C@H](C(=O)N[C@@H](C(=O)N[C@H]1CCNC(=O)[C@H]([C@@H](C)O)NC(=O)[C@H](CCN)NC(=O)[C@H](CCN)NC(=O)[C@H]([C@@H](C)O)NC(=O)[C@H](Cc2ccccc2)NC(=O)[C@H](CCN)NC1=O)[C@@H](C)O)[C@@H](C)O	200	250	
CCCCCCCC(=O)N[C@H](C(=O)N[C@H](CO)C(=O)N[C@H]1CCNC(=O)[C@H]([C@@H](C)O)NC(=O)[C@H](CCN)NC(=O)[C@H](CCN)NC(=O)[C@H]([C@@H](C)O)NC(=O)[C@H](Cc2ccccc2)NC(=O)[C@H](CCN)NC1=O)[C@@H](C)O	172	190	
CCCCCCCC(=O)N[C@H](C(=O)N[C@@H](CC)C(=O)N[C@H]1CCNC(=O)[C@H]([C@@H](C)O)NC(=O)[C@H](CCN)NC(=O)[C@H](CC)NC(=O)[C@H](CC(C)C)NC(=O)[C@@H](Cc2ccccc2)NC(=O)[C@H](CCN)NC1=O)[C@@H](C)O (Octanoyl-T[Abu][Dab][Dab][dF]L[Abu][Dab]T; lactam 3-C)	0	10	
CCCCCCCC(=O)N[C@H](C(=O)N[C@@H](CCN)C(=O)N[C@H]1CCNC(=O)[C@H]([C@@H](C)O)NC(=O)[C@H](CCN)NC(=O)[C@H](CCN)NC(=O)[C@H](CC(C)C)NC(=O)[C@@H](Cc2ccccc2)NC(=O)[C@H](CC)NC1=O)[C@@H](C)O (Octanoyl-T[Dab][Dab][Abu][dF]L[Dab][Dab]T; lactam 3-C)	0	100	
CCCCCCCC(=O)N[C@H](C(=O)N[C@H](C(=O)N[C@H](CO)C(=O)N[C@H]1CCNC(=O)[C@H]([C@@H](C)O)NC(=O)[C@H](CCN)NC(=O)[C@H](CCN)NC(=O)[C@H](CC(C)C)NC(=O)[C@H](Cc2ccccc2)NC(=O)[C@H](CCN)NC1=O)[C@@H](C)O)[C@@H](C)O	160	190	
CCCCCCCC(=O)N[C@@H](CCN)C(=O)N[C@H](C(=O)N[C@@H](CCN)C(=O)N[C@H]1CCNC(=O)[C@H]([C@@H](C)O)NC(=O)[C@H](CCN)NC(=O)[C@H](CC)NC(=O)[C@H](CC(C)C)NC(=O)[C@@H](Cc2ccccc2)NC(=O)[C@H](CC)NC1=O)[C@@H](C)O (Octanoyl-[Dab]T[Dab][Dab][Abu][dF]L[Abu][Dab]T; lactam 4-C)	0	0	
GENTAMICIN			90.2
CCCCCCCC(=O)N[C@H](C)C(=O)N[C@H](C)C(=O)N[C@H]1CCNC(=O)[C@H]([C@@H](C)O)NC(=O)[C@H](CCN)NC(=O)[C@H](CCN)NC(=O)[C@H](CC(C)C)NC(=O)[C@H](Cc2ccccc2)NC(=O)[C@H](CCN)NC1=O	0	200	
CCCCCCCC(=O)N[C@@H](C)C(=O)N[C@H](C(=O)N[C@H](CO)C(=O)N[C@H]1CCNC(=O)[C@H]([C@@H](C)O)NC(=O)[C@H](CCN)NC(=O)[C@H](CCN)NC(=O)[C@H](CC(C)C)NC(=O)[C@H](Cc2ccccc2)NC(=O)[C@H](CCN)NC1=O)[C@@H](C)O	160	200	
